These results are taken from the RNAGym collection of RNA variant scans (doi:10.1126/science.aae0568).

Variants at the floor of the assay were thinned out.

To fix the notation:
B1: tRNA (parent)
chain: GUUCCGUUGGCGUAAUGGUAACGCGUCUCCCUCCUAAGGAGAAGACUGCGGGUUCGAGUCCCGUACGGAACG

Variants of B1 are the subject of the data set. Nature of the data set: yeast fitness relative to wild type (ratio to wild type); higher = fitter; tRNA-Arg(CCU), competitive growth, 37 C, YPD. Put shortly:
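Amplicons of the tRNA-Arg(CCU) gene were sequenced, 100-nucleotide paired-end, from the start population and from each end population of a pooled yeast competition. The competition, in six parallel replicates, lasted 24 hours in YPD at 37°C. Fitness relative to wild type was calculated from changes in genotype frequencies. Genotypes had to have ≥ 100 starting reads, and estimates < 0.5 were set to 0.5.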
As to U7G A21C G50A U64C, the yeast fitness is no more than 0.5. Turning to U7G C11U G12C C33U U64A G68C, the yeast fitness is no more than 0.5. In the case of U7G C22U C49G G50C C66A, the yeast fitness is no more than 0.5. In the case of U7G C27G U28G G67A it was 0.547. As for U7G A43U A65C, the yeast fitness worked out at 1. Regarding U7G C34A A36U G52A C60A, the yeast fitness was no more than 0.5. As for U7G C62A, the yeast fitness was determined as 0.612.

With U7G C11G C34U C49U U59C C62G, the yeast fitness is no more than 0.5.

In the case of U7G C29U C31U G38C A70G, the yeast fitness is no more than 0.5. The figure for U7G C11G U32A U53G is no more than 0.5; for U7G A37U A65G it is 0.699. Take U7G C22U C49G G50C: the yeast fitness is 0.512. On to U7G A15G A21C, for which the yeast fitness is no more than 0.5.

Take U7G C22U C24G A65U C66U: the yeast fitness is no more than 0.5.

As for U7G A21C G51A, the yeast fitness was no more than 0.5.

As to U7G C62G A69G, the yeast fitness is no more than 0.5. As for U7G C46A C61G A69G, the yeast fitness was no more than 0.5. As to U7G C66U, the yeast fitness amounted to 0.893. The figure for U7G C66A is 0.573; for U7G A15G C27U G68A it is no more than 0.5. With U7G C30U C60U A69C, the yeast fitness came to 0.576.

For the variant U7G C60A A69G, the yeast fitness is no more than 0.5. In the case of U7G C27G U28G U59C it was no more than 0.5; in that of U7G A36C G67A, no more than 0.5.

As to U7G C46U A70G, the yeast fitness is 0.752. The figure for U7G C11G C34U G41A A70U is no more than 0.5. The figure for U7G A21U is 0.717. The figure for U7G A21G is 0.816; for U7G A21C it is 0.588; for U7G A15G U19C A21G G41A C55A it is 0.575. U7G C61U C66A: the yeast fitness turned out to be 0.626. As to U7G A65C, the yeast fitness was determined as 0.998. Turning to U7G A45U C55A, the yeast fitness was no more than 0.5.

Consider U7G A43G C46G A69U, for which the yeast fitness is no more than 0.5.

For the variant U7G A20G A70G, the yeast fitness came to 0.615.

U7G A21G U53C A57C A69U: the yeast fitness is no more than 0.5.

As for U7G C30U G50C, the yeast fitness is no more than 0.5.

As for U7G A45U, the yeast fitness turned out to be 0.852. In the case of U7G A15C U16A C33G A69C it was no more than 0.5; in that of U7G C22A U64C, no more than 0.5. The figure for U7G C29G U35C C46U is no more than 0.5; for U7G C30U G38A it is 0.591. The figure for U7G C34U C60A is no more than 0.5. Regarding U7G A42C G44C G67C, the yeast fitness was no more than 0.5. In the case of U7G C34A G44C G51A C62A it was no more than 0.5; in that of U7G A21C G58C, no more than 0.5; in that of U7G A20G, 0.872. As to U7G A20C, the yeast fitness is 0.651.

As to U7G C29G C30U C46U, the yeast fitness turned out to be 0.534. The figure for U7G C27G U28G C66U is no more than 0.5; for U7G A21C G39C C49A G51A it is no more than 0.5; for U7G G10A C27U G68A it is no more than 0.5. In the case of U7G C11G C34U A36G G41A A65G, the yeast fitness was no more than 0.5. Regarding U7G A15G U19C A21G G41A C55A G63C, the yeast fitness is no more than 0.5. The figure for U7G C30A G48A is 0.673. Consider U7G C31U G39A C55U G68C, for which the yeast fitness was no more than 0.5.

As to U7G C34U, the yeast fitness was determined as 0.588. As to U7G C34G, the yeast fitness stood at 0.649. As to U7G C46U C60A, the yeast fitness is no more than 0.5.

In the case of U7G C27G U32C A36G, the yeast fitness was no more than 0.5. In the case of U7G C24G it was 0.619. The figure for U7G A15C G44A is no more than 0.5; for U7G A21C G56A it is no more than 0.5. The figure for U7G C33A A69G is 0.598; for U7G A42U U53A it is no more than 0.5. As for U7G A15U, the yeast fitness was determined as 0.592. The figure for U7G A43U C46A is 0.603; for U7G C11G C34U G41A G67U it is no more than 0.5. For U7G A70C, the yeast fitness was found to be 0.972. The figure for U7G C33U C55G is no more than 0.5; for U7G G9A C30G G51C it is no more than 0.5; for U7G C60A A70C it is 0.551.

For U7G A15C C24U U32C A43G G51A U54C G67C, the yeast fitness is no more than 0.5. For the variant U7G C29A C30A U54A A57G U64A, the yeast fitness came out at 0.561. As for U7G C27U C49U, the yeast fitness worked out at 0.59. In the case of U7G A43U U64C it was 0.546; in that of U7G C61U G63A C66A, no more than 0.5; in that of U7G A40U G63A, 0.66. The figure for U7G C34G A36C is 0.525. In the case of U7G A21C U26C G44C, the yeast fitness was no more than 0.5.

For the variant U7G A43C G58C, the yeast fitness came out at 0.648. As to U7G C29G C46U, the yeast fitness worked out at 0.546. Consider U7G C49A C61U G67C, for which the yeast fitness is no more than 0.5.

U7G C22G A43U U47A G51A: the yeast fitness came out at 0.664.

As to U7G C55U G56C G63U, the yeast fitness was 0.602. In the case of U7G A20C A42C it was no more than 0.5; in that of U7G C11G C30G G41C, no more than 0.5. The figure for U7G C22A C61G is no more than 0.5; for U7G C30U it is 0.895. Take U7G C30G: the yeast fitness is 0.509. As for U7G C30A, the yeast fitness amounted to 0.721.

On to U7G C61U, for which the yeast fitness is 0.78.

Regarding U7G C27A A40U, the yeast fitness is no more than 0.5.

As for U7G C11G C34U G41A A65G, the yeast fitness was no more than 0.5. For the variant U7G C11G C34U G41A A65C, the yeast fitness was no more than 0.5. As for U7G G10A C11G C27U A40U, the yeast fitness came out at 0.538. The figure for U7G A36U C60U is no more than 0.5; for U7G A42U it is 0.683. As for U7G C11U G12C C33U C61G C62G, the yeast fitness is no more than 0.5. In the case of U7G C30A C55A it was no more than 0.5; in that of U7G A21C G48C C55U G56A, no more than 0.5. As for U7G C11G C34U G41A U54C U64C, the yeast fitness is no more than 0.5. In the case of U7G A15C A45C it was 0.565; in that of U7G C22U U26C U64G G67C, no more than 0.5; in that of U7G C22U C24U U53A, no more than 0.5.

For U7G A20G U47A C61A, the yeast fitness was determined as 0.597. In the case of U7G A21C G44C C66U it was no more than 0.5. In the case of U7G A15G C33G A69U it was no more than 0.5; in that of U7G C11U C60A, no more than 0.5; in that of U7G A57G C60U, 0.62.

Take U7G C27A A36C A42U: the yeast fitness stood at 0.532. The figure for U7G C55A is 0.665; for U7G C55U it is 0.855; for U7G C27U C33U G50C U53A A57U A65U it is no more than 0.5.

U7G A40U A43U G44A A45U U53A: the yeast fitness was 0.61. The figure for U7G A42C C62U is 0.651; for U7G C27G U32C A36G G63A it is no more than 0.5; for U7G A36C G41A U53C it is no more than 0.5. The figure for U7G G9A C31G A36G C62U is no more than 0.5; for U7G A45G A65C C66A it is 1.03. In the case of U7G C29A it was 0.649; in that of U7G C27U C33U, no more than 0.5. Consider U7G A21C A42U C66U, for which the yeast fitness is no more than 0.5. The figure for U7G A40C is 0.807. Take U7G A20C A70G: the yeast fitness was no more than 0.5. The figure for U7G C49A is 0.665; for U7G G9A C31G A36G G68C it is no more than 0.5; for U7G C27G U32C U35C A36G U53A G56A it is no more than 0.5. The figure for U7G A43G C60U C62U A70C is no more than 0.5; for U7G A15C G38C it is no more than 0.5. With U7G A57G G68U, the yeast fitness was no more than 0.5. In the case of U7G C27G U28G G52C G58C A65U A70C it was no more than 0.5; in that of U7G C11G C34U G41A C61A A65C, no more than 0.5; in that of U7G C22G G50A G67A, no more than 0.5. As to U7G C29G C61U G68A, the yeast fitness is no more than 0.5. In the case of U7G C11G C34U G41A C60A C61U G63C C66U it was no more than 0.5; in that of U7G A40C U47A, no more than 0.5; in that of U7G C29U C31U G38C, no more than 0.5.

With U7G C29U A36U, the yeast fitness was no more than 0.5. U7G A36U G63A: the yeast fitness is 0.532.

Turning to U7G A43C U64A, the yeast fitness was 0.682. In the case of U7G A15G C61U G67A it was no more than 0.5. The figure for U7G C29G G52C A57U is no more than 0.5. In the case of U7G A20G A21G G38C G50C it was no more than 0.5. For the variant U7G C22A U53C, the yeast fitness was no more than 0.5. As for U7G A37G C49A, the yeast fitness is no more than 0.5. In the case of U7G C31U U47C it was 0.536; in that of U7G C11G, 0.692.

U7G C11U: the yeast fitness turned out to be 0.807. On to U7G C30U G38A G50A G68C, for which the yeast fitness is no more than 0.5.

On to U7G C27G U28G G39C A42G, for which the yeast fitness was no more than 0.5. The figure for U7G C11G A21G C34U G41A is no more than 0.5.

U7G A21C G44C G58C: the yeast fitness was no more than 0.5. As for U7G A43C, the yeast fitness is 0.969.

In the case of U7G A43U C61G, the yeast fitness was no more than 0.5.

With U7G C34A G44C G51A, the yeast fitness was no more than 0.5.

On to U7G C11G C34U G41A A57U C66U, for which the yeast fitness is no more than 0.5. In the case of U7G C27U G68A it was no more than 0.5.

In the case of U7G A36G A45U, the yeast fitness was no more than 0.5. The figure for U7G A15C U16A C33G A37C C49A C61U A70U is no more than 0.5.

In the case of U7G A15G C27A, the yeast fitness came out at 0.567.

Turning to U7G A36U A70U, the yeast fitness was determined as 0.544. In the case of U7G A37U C46G it was no more than 0.5; in that of U7G C49U A57U, no more than 0.5.

On to U7G A40U A69C, for which the yeast fitness came to 0.731. In the case of U7G A69U it was 0.894; in that of U7G C27G U28G G68A, no more than 0.5.
